Consider 14 compounds from ChEMBL document CHEMBL4680123, “Synthesis of novel 3-halo-3-nitroflavanones and their activities as DNA methyltransferase inhibitors in cancer cells” (Eur J Med Chem, 2020).

SMILES strings stand for the structures. The source made the active and inactive calls.

By EC50 is commonly meant the concentration giving half of the maximal effect. By half-life is commonly meant the time needed for the level to fall by half in the phase considered. As a reminder, the inhibition is the change of the read-out against control, counted positive when it falls.

The target in data set [1] is DNA (cytosine-5)-methyltransferase 3B (Homo sapiens) (UniProt Q9UBC3). In words: Inhibition of human DNMT3B in human KG-1 cells expressing cmv-firefly luciferase assessed as increase in luminescence at 5 uM incubated for 24 hrs by luciferase reporter gene assay relative to control. Format: cell-based. The procedure, abridged: (§1)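 KG-1 cells stably carrying firefly luciferase under a 50% methylated CMV promoter were seeded at 20 000 cells/well. They were exposed to compound (3.2–10 µM range) or DMSO for 24 h, then luciferase was quantified by One-Glo luminescence. Result is fold induction over DMSO control. Mean of three experiments with standard error.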
(In general: A reporter such as luciferase makes a cellular process visible.)

Another data set relates to HCT-116. In words: Cytotoxicity against human HCT-116 cells assessed as reduction in cell viability measured after 72 hrs by APTlite one step luminescence assay. The note with it: HCT-116, 72 h. Format: functional, cell-based. The procedure, abridged: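 KG-1 cells were seeded at 2x10^4 cells/ml in RPMI-1640 with 15% FCS, and HCT116 cells at 1.5x10^4 cells/ml in MEM with HEPES, L-glutamine and 10% FCS, at 37 °C, 5% CO2. Compound was given at 3.2x10-9 to 1x10-5 M on day 0 and again on days 2 and 3. ATP-luminescence read-out on day 4. EC50 is the concentration giving 50% viability loss versus untreated cells. Mean of at least two independent experiments run in duplicate.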

The target in data set [2] is DNA (cytosine-5)-methyltransferase 3B (Homo sapiens) (UniProt Q9UBC3). In words: Inhibition of human DNMT3B in human KG-1 cells expressing cmv-firefly luciferase assessed as increase in luminescence incubated for 24 hrs by luciferase reporter gene assay relative to control. In kind it is cell-based. Conditions: dose 3.2-10 µM. The procedure, abridged:
as §1

For data set [3], the target named is DNA (cytosine-5)-methyltransferase 3A (Homo sapiens) (UniProt Q9Y6K1). In words: Inhibition of human DNMT3A catalytic domain expressed in Escherichia coli Rosetta-gamiTM 2(DE3) pLysS competent cells using biotinylated 6-FAM double strand DNA comprising unique CpG site […] incubated for 1 hrs by fluorescence based assay.
The next data set concerns KG-1. In words: Cytotoxicity against human KG-1 cells assessed as reduction in cell viability measured after 72 hrs by APTlite one step luminescence assay. In kind it is functional, cell-based. Conditions: KG-1, 72 h.
The nature of data set [4]: Chemical stability of compound in DNMT3A-c enzyme buffer assessed as half life at 1 mM by HPLC analysis. Format: physicochemical. A digest of the protocol:
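Followed over 15 h by reverse-phase HPLC (H2O/acetonitrile gradient with 0.1% formic acid), detection at 250 nm. Remaining compound taken from HPLC peak area. Mean of at least two experiments.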

Data set [5] concerns the target DNA (cytosine-5)-methyltransferase 3B (Homo sapiens) (UniProt Q9UBC3). In words: Inhibition of human DNMT3B in human KG-1 cells expressing cmv-firefly luciferase assessed as increase in luminescence upto 10 uM incubated for 24 hrs by luciferase reporter gene assay relative to control. Format: cell-based. Conditions: dose microM <=10, time 24.0 hrs. A digest of the protocol:
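KG-1 cells stably carrying firefly luciferase (luc+) under a 50%-methylated CMV promoter, seeded at 20 000 cells/well. Treated 24 h with compound (3.2–10 µM) or DMSO. Luciferase quantified by One-Glo luminescence and expressed as fold induction over DMSO control. Mean of three experiments with standard error.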

The target in data set [6] is DNA (cytosine-5)-methyltransferase 3A (Homo sapiens) (UniProt Q9Y6K1). In words: Inhibition of human DNMT3A catalytic domain expressed in Escherichia coli Rosetta-gamiTM 2(DE3) pLysS competent cells using biotinylated 6-FAM double strand DNA comprising unique CpG site […] at 32 uM incubated for 1 hrs by fluorescence based assay.

DNA (cytosine-5)-methyltransferase 3A (Homo sapiens), sequence (Q9Y6K1 whole entry, looked up, the tested form may be a part): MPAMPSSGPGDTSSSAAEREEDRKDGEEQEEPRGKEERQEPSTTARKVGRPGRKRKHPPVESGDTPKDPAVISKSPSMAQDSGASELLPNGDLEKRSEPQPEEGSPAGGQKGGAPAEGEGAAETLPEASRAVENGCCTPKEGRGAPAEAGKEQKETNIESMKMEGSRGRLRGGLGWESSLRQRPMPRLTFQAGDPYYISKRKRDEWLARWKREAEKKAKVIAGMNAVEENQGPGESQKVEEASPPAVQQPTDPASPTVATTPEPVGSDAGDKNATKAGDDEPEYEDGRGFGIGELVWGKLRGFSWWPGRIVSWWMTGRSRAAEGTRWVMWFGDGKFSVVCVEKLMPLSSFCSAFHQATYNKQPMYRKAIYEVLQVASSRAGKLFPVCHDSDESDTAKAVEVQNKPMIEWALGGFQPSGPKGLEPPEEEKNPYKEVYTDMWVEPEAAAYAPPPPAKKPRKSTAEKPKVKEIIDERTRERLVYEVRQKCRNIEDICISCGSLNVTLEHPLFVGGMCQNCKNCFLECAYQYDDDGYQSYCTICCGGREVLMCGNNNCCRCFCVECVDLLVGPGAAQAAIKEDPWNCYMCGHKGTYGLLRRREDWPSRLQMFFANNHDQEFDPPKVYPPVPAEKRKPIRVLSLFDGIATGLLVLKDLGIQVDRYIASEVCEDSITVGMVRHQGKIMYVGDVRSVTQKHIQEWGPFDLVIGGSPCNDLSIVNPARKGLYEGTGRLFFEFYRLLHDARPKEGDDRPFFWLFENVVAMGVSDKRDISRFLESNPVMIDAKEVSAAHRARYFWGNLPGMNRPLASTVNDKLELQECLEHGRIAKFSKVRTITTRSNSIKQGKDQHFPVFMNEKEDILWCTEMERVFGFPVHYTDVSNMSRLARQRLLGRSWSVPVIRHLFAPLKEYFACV

In the case of `O=C1c2ccccc2O[C@H](c2ccccc2[N+](=O)[O-])[C@]1(Br)[N+](=O)[O-]` (racemic), the fold change (FC) in data set [1] was found to be 8.8. The EC50 in the data set with HCT-116 is 12.4 µM; in data set [3] (read-out: EC50), 5.1 µM; with KG-1, 5.3 µM. Besides, in data set [2], the Activity entry is “Dose-dependent effect”. The half-life at 1000 µM in data set [4] is 0.7 h.

Turning to `O=C1c2ccccc2O[C@H](c2ccccc2F)[C@@]1(Br)[N+](=O)[O-]` (racemic), in data set [5], the inhibition entry was “inactive”. In addition, in data set [3] (read-out: EC50), the concentration for a half-maximal effect (EC50) is 5.7 µM.

As to `CC1([N+](=O)[O-])C(=O)c2ccccc2OC1c1ccccc1[N+](=O)[O-]` (stereo not given), the inhibition entry in data set [5] was “inactive”. Further, in data set [3] (read-out: EC50), the EC50 is over 40 µM.

For the compound `O=C1c2ccccc2OC(c2ccccc2[N+](=O)[O-])C1(Cl)[N+](=O)[O-]` (stereo not given), the fold change (FC) in data set [1] is 2. For the same compound, the inhibition entry in data set [5] was “inactive”. The EC50 in data set [3] (read-out: EC50) came out at 4.4 µM. In data set [4], the half-life at 1000 µM is 1 h.

As to `COc1ccc([N+](=O)[O-])c([C@H]2Oc3ccccc3C(=O)[C@]2(Br)[N+](=O)[O-])c1` (racemic), the concentration for a half-maximal effect (EC50) with HCT-116 amounted to 8.1 µM; in data set [3] (read-out: EC50), 5.3 µM; in the data set on KG-1 it was 12.9 µM. For the same compound, the Activity result in data set [2] was “Dose-dependent effect”. The half-life at 1000 µM in data set [4] was 7 h.

Regarding `O=C1c2ccccc2O[C@H](c2ccccc2[N+](=O)[O-])[C@@]1(Br)[N+](=O)[O-]` (racemic), in data set [1], the fold change (FC) turned out to be 6.1. The EC50 worked out at 10.7 µM with HCT-116, 3.2 µM in data set [3] (read-out: EC50) and 13 µM with KG-1. For the same compound, in data set [2], the Activity entry is “Dose-dependent effect”. Also, the half-life at 1000 µM in data set [4] is 1.7 h.

Take `COc1ccc([N+](=O)[O-])c([C@H]2Oc3ccccc3C(=O)[C@@]2(Br)[N+](=O)[O-])c1` (racemic): the Activity result in data set [2] was “Dose-dependent effect”. Further, the values for the EC50 (in data set [3] (read-out: EC50); with KG-1) were 4.7 µM and 18.6 µM, respectively.

On to `O=C1c2ccccc2OC(c2ccccc2[N+](=O)[O-])C1(I)[N+](=O)[O-]` (racemic), for which the inhibition result in data set [5] is “inactive”. The EC50 in data set [3] (read-out: EC50) worked out at 2.8 µM. Besides, the half-life at 1000 µM in data set [4] is over 15 h.

Regarding `O=C1c2ccccc2OC(c2ccccc2[N+](=O)[O-])C1[N+](=O)[O-]` (stereo not given), the concentration giving a half-maximal response (EC50) result in data set [3] is “Not Active”. The compound also returned an inhibition in data set [6] of 0%.

With `O=C1c2ccccc2OC(c2ccccc2)C1[N+](=O)[O-]` (trans isomer), the EC50 result in data set [3] is reported as “Not Active”. The compound also yielded an inhibition in data set [6] of 0%.

In the case of `COc1ccc([N+](=O)[O-])c(C2Oc3ccccc3C(=O)C2[N+](=O)[O-])c1` (stereo not given), the EC50 entry in data set [3] is listed as “Not Active”. In data set [6], this compound registered an inhibition of 0%.

Regarding `COc1ccc([N+](=O)[O-])c([C@H]2Oc3ccccc3C(=O)[C@]2(I)[N+](=O)[O-])c1` (racemic), the inhibition entry in data set [5] is “inactive”. For the same compound, the half-maximal effective concentration (EC50) in data set [3] (read-out: EC50) stood at 2 µM. Further, the half-life at 1000 µM in data set [4] is over 15 h.

Regarding `O=C1c2ccccc2OC(c2ccccc2)C1(Br)[N+](=O)[O-]` (stereo not given), the inhibition result in data set [5] is “inactive”. The concentration giving a half-maximal response (EC50) in data set [3] (read-out: EC50) was determined as 6.7 µM.

Consider `COc1ccc([N+](=O)[O-])c(C2Oc3ccccc3C(=O)C2(Cl)[N+](=O)[O-])c1` (stereo not given), for which, in data set [5], the inhibition result was “inactive”. Also, the EC50 in data set [3] (read-out: EC50) worked out at 4.4 µM. Moreover, the half-life at 1000 µM in data set [4] was 3.4 h.
